14 compounds from ChEMBL document CHEMBL1124753, “Hydroxyethylamine analogues of the p17/p24 substrate cleavage site are tight-binding inhibitors of HIV protease” (J Med Chem, 1990) can be followed below.

In experiment [1] the target is T1, Human immunodeficiency virus type 1 protease (Human immunodeficiency virus 1, UniProt Q72874). The experiment is described as follows: Inhibition of HIV protease at pH 6.4, 37 degree C.
In experiment [2] the target is T1, Human immunodeficiency virus type 1 protease. The experiment in a line: Inhibitory activity against HIV Protease was measured at pH 6.4 and 37 degrees C. The method, boiled down:
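Recombinant HIV protease expressed in E. coli; substrate Ac-Thr-Ile-Met-Gln-Arg-NH2 varied 0.5–10 mM. Inhibitor added in DMSO (final 1–3%), preincubated with enzyme 10 min before substrate started the reaction. Initial rates by HPLC and fluorometric assays. Ki from fitting initial velocities to the competitive inhibition equation; each is the average of three or more independent determinations.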

Molecules are shown by their SMILES. *1 amine or outer side, *2 acyl side, *3 side chain or, on linkers, in order; H or OH if unused. Where a SMILES comes first, the peptide text is derived from it. [ ]: non-standard residue; d: D form. The star is where a group is joined. Phe(ψ(S)CH(OH)CH2N)Pro = O=C([C@@H]1CCCN1C[C@H](O)[C@H](Cc1ccccc1)N[*:1])[*:2]; Ahppa(3S,4S) = O=C(C[C@H](O)[C@H](Cc1ccccc1)N[*:1])[*:2]; X1 = CC(C)C[C@H](N[*:1])[C@@H](O)CN1CCC[C@H]1C(=O)[*:2]; X2 = O=C([C@@H]1CCCN1C[C@H](Cc1ccccc1)N[*:1])[*:2]; Sta = CC(C)C[C@H](N)[C@@H](O)CC(=O)O; Boc = CC(C)(C)OC(=O)*

In experiment [1], `COC(=O)[C@@H](NC(=O)[C@@H](NC(=O)CNC[C@H](O)[C@H](Cc1ccccc1)NC(=O)[C@H](C)NC(=O)[C@H](C)N)C(C)C)C(C)C` showed a Ki of 18 nM. Consider `CC[C@H](C)[C@H](NC(=O)[C@H](Cc1ccccc1)NC[C@H](O)[C@H](Cc1ccccc1)NC(=O)OC(C)(C)C)C(=O)N[C@@H](Cc1ccccc1)C(=O)OC`, for which affinity in experiment [1] was put at a Ki of 0.6 nM.

On to `CC[C@H](C)[C@H](NC(=O)C[C@H](O)[C@H](Cc1ccccc1)NC(=O)[C@H](CC(N)=O)NC(=O)[C@H](CC(C)C)NC(=O)[C@H](CO)NC(=O)OC(C)(C)C)C(=O)N[C@H](C(=O)OC)C(C)C` (Boc-SLN[Ahppa(3S,4S)]IV-OMe), for which the Ki in experiment [1] was determined as 2640 nM. For the compound `CC[C@H](C)[C@H](NC(=O)C[C@H](O)[C@H](Cc1ccccc1)NC(=O)[C@H](CC(N)=O)NC(=O)[C@H](CC(C)C)NC(=O)[C@H](CO)NC(C)=O)C(=O)N[C@H](C(=O)OC)C(C)C` (Ac-SLN[Ahppa(3S,4S)]IV-OMe), the Ki in experiment [2] was 8000 nM. As to `CC[C@@H](C)[C@H](NC(=O)[C@@H]1CCCN1C[C@@H](O)[C@H](Cc1ccccc1)NC(=O)[C@H](CC(N)=O)NC(=O)[C@H](CC(C)C)NC(C)=O)C(=O)N[C@H](C(=O)OC)C(C)C`, the Ki in experiment [1] is 21 nM. As for `CC[C@H](C)[C@H](NC(=O)[C@@H]1CCCN1C[C@H](O)[C@H](CC(C)C)NC(=O)[C@H](CC(N)=O)NC(=O)[C@H](CC(C)C)NC(C)=O)C(=O)OC`, the Ki in experiment [2] is over 10000 nM. `CC[C@H](C)[C@H](NC(=O)C[C@H](O)[C@H](CC(C)C)NC(=O)[C@H](CC(N)=O)NC(=O)[C@H](CC(C)C)NC(=O)[C@H](CO)NC(C)=O)C(=O)N[C@H](C(=O)OC)C(C)C` (Ac-SLN[Sta]IV-OMe): in experiment [1], the Ki amounted to 1060 nM. Turning to `CC[C@H](C)[C@H](NC(=O)[C@@H]1CCCN1C[C@H](O)[C@H](CC(C)C)NC(=O)[C@H](CC(N)=O)NC(=O)[C@H](CC(C)C)NC(=O)[C@H](CO)NC(C)=O)C(=O)OC` (Ac-SLN[X1]I-OMe), affinity in experiment [2] was put at a Ki of 980 nM. Regarding `CC[C@H](C)[C@H](NC(=O)[C@@H]1CCCN1C[C@H](O)[C@H](CC(C)C)NC(=O)[C@H](CC(N)=O)NC(=O)[C@H](CC(C)C)NC(C)=O)C(=O)N[C@H](C(=O)OC)C(C)C` (Ac-LN[X1]IV-OMe), in experiment [1], the affinity, expressed as Ki, was 21 nM. Turning to `CC[C@H](C)[C@H](NC(=O)[C@@H]1CCCN1C[C@H](O)[C@H](Cc1ccccc1)NC(=O)[C@H](CC(N)=O)NC(=O)[C@H](CC(C)C)NC(=O)[C@H](CO)NC(C)=O)C(=O)N[C@H](C(=O)OC)C(C)C` (Ac-SLN[Phe(ψ(S)CH(OH)CH2N)Pro]IV-OMe), the Ki in experiment [1] amounted to 0.66 nM.

`CC(=O)N[C@@H](CO)C(=O)N[C@@H](CCC(N)=O)C(=O)N[C@@H](CC(N)=O)C(=O)N[C@@H](Cc1ccccc1)CN1CCC[C@H]1C(=O)N[C@H](C(=O)N[C@H](C(N)=O)C(C)C)C(C)C` (Ac-SQN[X2]VV-NH2): the Ki in experiment [1] came out at 13000 nM.

In experiment [1], `CC[C@H](C)[C@H](NC(=O)[C@@H]1CCCN1C[C@H](O)[C@H](Cc1ccccc1)NC(=O)[C@H](CC(N)=O)NC(=O)[C@H](CC(C)C)NC(=O)[C@H](CO)NC(C)=O)C(=O)OC` (Ac-SLN[Phe(ψ(S)CH(OH)CH2N)Pro]I-OMe) yielded a Ki of 420 nM.

In the case of `COC(=O)[C@@H](NC(=O)[C@@H](NC(=O)C[C@H](O)[C@H](Cc1ccccc1)NC(=O)[C@H](CC(N)=O)NC(=O)[C@H](CCC(N)=O)NC(=O)[C@H](CO)NC(C)=O)C(C)C)C(C)C` (Ac-SQN[Ahppa(3S,4S)]VV-OMe), the affinity in experiment [1] corresponds to a Ki of 39000 nM. As to `CC[C@H](C)[C@H](NC(=O)[C@@H]1CCCN1C[C@H](O)[C@H](CC(C)C)NC(=O)[C@H](CC(N)=O)NC(=O)[C@H](CC(C)C)NC(=O)[C@H](CO)NC(C)=O)C(=O)N[C@H](C(=O)OC)C(C)C` (Ac-SLN[X1]IV-OMe), the inhibition constant (Ki) in experiment [2] was 118 nM.

The Ki is the dissociation constant of the complex between target and ligand, obtained from inhibition or displacement. Read a high Ki as lower affinity.
